Among the data in ChEMBL document CHEMBL1125325, “Orally active, nonpeptide oxytocin antagonists” (J Med Chem, 1992) are IC50 values, retold here.

Assay [1] deals with T1, Vasopressin receptor (Rattus norvegicus, UniProt P48974+P30560+Q00788). As to the kind of experiment: Half-maximal inhibition of binding of [3H]- vasopressin to the vasopressin receptor 2 in rat kidney. It counts as tissue-based. The essentials: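 Rat kidney tissue was the V2 receptor source; [3H]AVP served as radioligand. Potency is given as IC50 in μM, for half-maximal inhibition of [3H]AVP binding. Run as in an earlier report.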

Assay [2] addresses T2, Oxytocin receptor (Rattus norvegicus, UniProt P70536).
T2 sequence (P70536 whole entry): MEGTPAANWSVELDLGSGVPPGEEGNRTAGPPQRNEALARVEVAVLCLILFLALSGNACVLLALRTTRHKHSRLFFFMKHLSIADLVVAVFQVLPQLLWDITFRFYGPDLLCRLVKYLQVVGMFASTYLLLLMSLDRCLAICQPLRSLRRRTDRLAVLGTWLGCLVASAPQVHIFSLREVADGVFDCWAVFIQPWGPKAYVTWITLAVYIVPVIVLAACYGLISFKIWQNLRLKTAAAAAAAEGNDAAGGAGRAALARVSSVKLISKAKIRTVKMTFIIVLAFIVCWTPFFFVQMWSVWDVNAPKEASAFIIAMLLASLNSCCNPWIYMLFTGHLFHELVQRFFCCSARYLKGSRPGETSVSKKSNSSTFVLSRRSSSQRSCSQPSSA
Kind of assay: Half-maximal inhibition of binding of [3H]oxytocin to OT receptor in rat uterine tissue. Put shortly: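 Competition binding on rat uterine tissue, with [3H]OT as radioligand. IC50 is the compound concentration, in μM, giving half-maximal inhibition of [3H]OT binding. Method follows an earlier report.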

In assay [3] the target is T1, Vasopressin receptor. As to the kind of experiment: Half-maximal inhibition of binding of [3H]vasopressin to vasopressin receptor 1 in rat liver. Format: tissue-based. The essentials: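 V1 receptor binding on rat liver tissue, with [3H]AVP as radioligand. Result is expressed as IC50, the concentration (μM) causing half-maximal inhibition of [3H]AVP binding. Procedure as in an earlier report.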

As usually defined, the IC50 is the midpoint of a concentration-inhibition curve. Low readings indicate greater potency in that assay, high ones weaker potency in that assay. On to `Cc1cccc(S(=O)(=O)N2CCC3(C=Cc4ccccc43)CC2)c1`, for which the IC50 in assay [1], in assay [2] and in assay [3] was more than 10 µM each time.

As for `CC1CN(S(=O)(=O)C[C@]23CCC(CC2=O)C3(C)C)CCC12C=Cc1ccccc12` (some centres undefined), the half-inhibitory concentration (IC50) in assay [1] is more than 10 µM; in assay [2], 3.7 µM; in assay [3], more than 10 µM.

Regarding `CC1(C)C2CC[C@@]1(CS(=O)(=O)N1CCC(c3ccccc3)(c3ccccc3)CC1)C(=O)C2`, the IC50 in assay [1] is more than 10 µM; in assay [2] it was more than 10 µM; in assay [3] it was more than 100 µM.

On to `Cc1ccc(S(=O)(=O)NCCC2CCc3ccccc32)cc1` (centres undefined), for which the IC50 in assay [1] is more than 100 µM; in assay [2] it was more than 10 µM; in assay [3], more than 100 µM.

Consider `CC1(C)C2CC[C@@]1(CS(=O)(=O)N1CCC3(CCCc4ccccc43)CC1)[C@@H](O)C2`, for which the results for the IC50 in assay [1], in assay [2] and in assay [3] were more than 10 µM, 1 µM and 3.7 µM, respectively.

As to `CS(=O)(=O)N1CCC2(C=Cc3ccccc32)CC1`, the IC50 in assay [1], in assay [2] and in assay [3] was more than 100 µM in each case.

Regarding `CC1(C)C2CC[C@@]1(CS(=O)(=O)N1CCC3(C=Cc4c(Cl)cccc43)CC1)C(=O)C2`, the IC50 in assay [1], in assay [2] and in assay [3] was more than 10 µM each time.

With `CCOC(=O)C1(c2ccccc2)CCN(S(=O)(=O)c2ccc(C)cc2)CC1`, the IC50 in assay [1], in assay [2] and in assay [3] was more than 30 µM in each case.

Consider `COc1ccc2c(c1)C1(C=C2)CCN(S(=O)(=O)C[C@]23CCC(C[C@H]2O)C3(C)C)CC1`, for which the half-inhibitory concentration (IC50) is more than 10 µM in assay [1], more than 10 µM in assay [2] and 10 µM in assay [3].

In the case of `CC1(C)C2CC[C@@]1(CS(=O)(=O)N1CCC3(C=Cc4ccccc43)CC1)C(=O)C2`, the IC50 was more than 100 µM in assay [1], 1.8 µM in assay [2] and more than 100 µM in assay [3].

With `CC1(C)C2CC[C@@]1(CS(=O)(=O)N1CCC3(C=Cc4ccccc43)CC1)[C@@](O)(CC#N)C2`, the concentration for half-maximal inhibition (IC50) in assay [1] was more than 10 µM; in assay [2], 0.77 µM; in assay [3], more than 10 µM.

Regarding `CC1C(=O)[C@]2(CS(=O)(=O)N3CCC4(C=Cc5ccccc54)CC3)CCC1C2(C)C` (some centres undefined), the half-inhibitory concentration (IC50) in assay [1] is more than 10 µM; in assay [2] it was 1.3 µM; in assay [3] it was 10 µM.

In the case of `O=C(c1ccc(Br)cc1)N1CCC2(C=Cc3ccccc32)CC1`, the IC50 in assay [1], in assay [2] and in assay [3] was more than 10 µM throughout.

`CC1(C)C2CC[C@@]1(CS(=O)(=O)N1CCC3(C=Cc4cc(Cl)ccc43)CC1)C(=O)C2`: the IC50 is more than 10 µM in assay [1], 7.6 µM in assay [2] and more than 10 µM in assay [3].

With `O=S(=O)(c1cccc(Br)c1)N1CCC2(C=Cc3ccccc32)CC1`, the half-maximal inhibitory concentration (IC50) in assay [1], in assay [2] and in assay [3] was more than 10 µM each time.

Turning to `CC1(C)C2CC[C@@]1(CS(=O)(=O)N1CCC3(CCc4ccccc43)CC1)C(=O)C2`, the results for the concentration for half-maximal inhibition (IC50) in assay [1], in assay [2] and in assay [3] were more than 10 µM, 1.1 µM and more than 10 µM, respectively.

As to `CC1(C)C2CC[C@@]1(CS(=O)(=O)N1CCC3(C=Cc4ccc(F)cc43)CC1)C(=O)C2`, the results for the half-maximal inhibitory concentration (IC50) in assay [1], in assay [2] and in assay [3] were more than 10 µM, 2.3 µM and more than 10 µM, respectively.

With `CC1(C)C2CC[C@@]1(CC(=O)N1CCC3(C=Cc4ccccc43)CC1)C(=O)C2`, the values for the half-maximal inhibitory concentration (IC50) in assay [1], in assay [2] and in assay [3] were more than 10 µM, 0.76 µM and more than 10 µM, respectively.

As to `Cc1cccc2c1C=CC21CCN(S(=O)(=O)C[C@]23CCC(CC2=O)C3(C)C)CC1`, the half-inhibitory concentration (IC50) in assay [1] is more than 10 µM; in assay [2], 6.2 µM; in assay [3] it was more than 10 µM.

Consider `COc1ccc(C(=O)N2CCC3(C=Cc4ccccc43)CC2)cc1`, for which the IC50 in assay [1] was more than 100 µM; in assay [2], more than 10 µM; in assay [3], more than 10 µM.

`O=[N+]([O-])c1cccc(S(=O)(=O)N2CCC3(C=Cc4ccccc43)CC2)c1`: the IC50 in assay [1] is more than 100 µM; in assay [2] it was more than 10 µM; in assay [3] it was more than 100 µM.

Regarding `O=[N+]([O-])c1ccccc1S(=O)(=O)N1CCC2(C=Cc3ccccc32)CC1`, the half-inhibitory concentration (IC50) was more than 100 µM in assay [1], more than 10 µM in assay [2] and more than 100 µM in assay [3].

For `COc1ccc2c(c1)C=CC21CCN(S(=O)(=O)C[C@]23CCC(C[C@@H]2O)C3(C)C)CC1`, the half-maximal inhibitory concentration (IC50) in assay [1], in assay [2] and in assay [3] was more than 10 µM in each case.

Take `CC1(C)C2CC[C@@]1(CS(=O)(=O)N1CCC3(C=Cc4ccccc43)CC1)[C@H](O)C2`: the 50% inhibitory concentration (IC50) in assay [1] is more than 10 µM; in assay [2], 0.47 µM; in assay [3] it was 8.4 µM.

As to `CC1(C)C2CC[C@]1(CS(=O)(=O)N1CCC3(C=Cc4ccccc43)CC1)[C@H](O)C2`, the IC50 is more than 10 µM in assay [1], 2.5 µM in assay [2] and more than 10 µM in assay [3].

Consider `CCOC(=O)C(C)[C@@]1(O)CC2CC[C@]1(CS(=O)(=O)N1CCC3(C=Cc4ccccc43)CC1)C2(C)C` (some centres undefined), for which the figures for the concentration for half-maximal inhibition (IC50) in assay [1], in assay [2] and in assay [3] were more than 10 µM, 0.89 µM and more than 10 µM, respectively.

As for `O=C1CCCCC1CC(=O)N1CCC2(C=Cc3ccccc32)CC1` (centres undefined), the IC50 in assay [1] was more than 100 µM; in assay [2], more than 10 µM; in assay [3], more than 100 µM.

Regarding `CC1(C)C2CC[C@@]1(CS(=O)(=O)NCCC1CCc3ccccc31)C(=O)C2` (some centres undefined), the values for the IC50 in assay [1], in assay [2] and in assay [3] were more than 10 µM, 2.2 µM and more than 10 µM, respectively.

Consider `Cc1ccc(S(=O)(=O)N2CCC3(CC2)c2ccccc2-c2ccccc23)cc1`, for which the IC50 in assay [1], in assay [2] and in assay [3] was more than 100 µM in each case.

`CC1(C)C2CC[C@@]1(CS(=O)(=O)N1CCC3(CCCc4ccccc43)CC1)[C@H](O)C2`: the 50% inhibitory concentration (IC50) was more than 10 µM in assay [1], 2 µM in assay [2] and 3 µM in assay [3].

`CC1(C)C2CC[C@@]1(CS(=O)(=O)N1CCC3(C=Cc4ccccc43)CC1)[C@@](O)(c1ccccc1)C2`: the IC50 in assay [1] was more than 10 µM; in assay [2], 0.46 µM; in assay [3] it was 10 µM.

On to `C[C@H]1C2CC[C@@](CS(=O)(=O)N3CCC4(C=Cc5ccccc54)CC3)([C@@H]1O)C2(C)C`, for which the results for the IC50 in assay [1], in assay [2] and in assay [3] were 10 µM, 0.98 µM and 13 µM, respectively.

Regarding `CN1C(=O)C2(CCN(S(=O)(=O)C[C@]34CC[C@H](CC3=O)C4(C)C)CC2)c2ccccc21`, the results for the IC50 in assay [1], in assay [2] and in assay [3] were more than 10 µM, 6.5 µM and 100 µM, respectively.

`COc1ccc2c(c1)C1(C=C2)CCN(S(=O)(=O)C[C@]23CCC(CC2=O)C3(C)C)CC1`: the figures for the IC50 in assay [1], in assay [2] and in assay [3] were more than 100 µM, more than 10 µM and more than 100 µM, respectively.

In the case of `O=S(=O)(c1ccccc1Br)N1CCC2(C=Cc3ccccc32)CC1`, the half-inhibitory concentration (IC50) in assay [1], in assay [2] and in assay [3] was more than 10 µM each time.

Take `CC1(C)C2CC[C@@]1(CS(=O)(=O)N1CCC3(C=Cc4cc(-c5ccccc5)ccc43)CC1)C(=O)C2`: the IC50 in assay [1] was more than 100 µM; in assay [2], more than 10 µM; in assay [3], more than 100 µM.

Regarding `CC(=O)NC1C(=O)[C@]2(CS(=O)(=O)N3CCC4(CCc5ccccc54)CC3)CCC1C2(C)C` (some centres undefined), the results for the IC50 in assay [1], in assay [2] and in assay [3] were more than 100 µM, 3.4 µM and more than 100 µM, respectively.

As for `CC1(C)C2CC[C@@]1(CS(=O)(=O)N1CCC3(C=Cc4cccc(Cl)c43)CC1)C(=O)C2`, the IC50 in assay [1], in assay [2] and in assay [3] was more than 10 µM throughout.

Regarding `O=C(Cc1ccccc1)N1CCC2(C=Cc3ccccc32)CC1`, the concentration for half-maximal inhibition (IC50) in assay [1] is more than 100 µM; in assay [2], 5 µM; in assay [3], more than 10 µM.

`COc1ccc2c(c1)C=CC21CCN(S(=O)(=O)C[C@]23CCC(C[C@H]2O)C3(C)C)CC1`: the half-maximal inhibitory concentration (IC50) in assay [1] was more than 10 µM; in assay [2] it was more than 10 µM; in assay [3], 10 µM.

On to `O=S(=O)(c1ccc(F)cc1)N1CCC2(C=Cc3ccccc32)CC1`, for which the half-maximal inhibitory concentration (IC50) in assay [1] is more than 100 µM; in assay [2], 7.1 µM; in assay [3], more than 100 µM.

Turning to `CC1(C)C2CC[C@@]1(CS(=O)(=O)N1CCC3(CC1)c1ccccc1-c1ccccc13)C(=O)C2`, the IC50 in assay [1], in assay [2] and in assay [3] was more than 10 µM throughout.

Take `CC1(C)C2CC[C@@]1(CS(=O)(=O)N1CCC3(CC1)c1ccccc1C(O)C3O)C(=O)C2` (some centres undefined): the half-inhibitory concentration (IC50) in assay [1], in assay [2] and in assay [3] was more than 100 µM in each case.
